According to PMC6170741 (Investigational new drugs, 2018):
pKi: −log10 of the molar value.

Assays:
[1] = system: patients with solid tumors; experiment: Clinical activity; format: in vivo, human
[2] = Repeat dose plasma pharmacokinetics in patients; format: in vivo, human
Procedure, shortened: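 Fasted patients took oral capsules once daily. Steady-state plasma was sampled up to 24 h post-dose on day 8 (10 and 20 mg cohorts), day 15 (40–150 mg cohorts), day 7 (7-on/7-off) or day 22 (t.i.w.). Dose-reduced patients were sampled at the new dose. Drug was measured by liquid-liquid extraction and HPLC-MS/MS (validated 1–1000 ng/mL; LLOQ 1.00 ng/mL). Parameters were derived non-compartmentally.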

[3] = system: patients with solid tumors; experiment: Phase I safety and tolerability; format: in vivo
AKT3 = conditions: read-out: AKT3 Ki*; cited from earlier work
AKT1 = conditions: read-out: AKT1 Ki*; cited from earlier work
[4] = system: blood glucose and insulin levels; experiment: Pharmacodynamics: insulin after standardized meal, 1,5-anhydroglucitol; format: in vivo, human
[5] = Single dose plasma pharmacokinetics in patients; format: in vivo, human; conditions: for Tmax: human, plasma, po, across all doses and regimens
Procedure, shortened: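 Fasted patients took one oral capsule dose (Cycle 0) before repeat dosing began. Drug was quantified by liquid-liquid extraction and HPLC-MS/MS (range 1–1000 ng/mL; LLOQ 1.00 ng/mL). Non-compartmental analysis gave AUC(0–24) and Cmax, and variability was expressed as CV%.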

[6] = repeat dose, 75 mg, continuous daily regimen
[7] = any cause, all cohorts, N = 77, CTCAE v3.0
[8] = 75 mg, continuous daily regimen

## Cn1ncc(Cl)c1-c1cc(C(=O)N[C@H](CN)Cc2ccc(F)c(F)c2)oc1Cl [GSK2141795]
[1]; 75 mg qd
  endometrial cancer patients with stable disease (SD) on therapy for more than 6 months: 4 patients
  prostate cancer patients with stable disease (SD) on therapy for more than 6 months: 3 patients
[1]; RP2D 75 mg qd
  partial responses (PRs): two partial responses
[1]; of 77 enrolled (68%), at study completion
  patients withdrawn due to disease progression: 52 patients
[2]; continuous qd dosing
  time to reach steady-state: approximately 14 days
[2]; human, plasma, oral, 20 mg, C24, repeat dose 20 mg once daily (n = 1), day 8
  concentration at 24 h: 42.1 ng/mL
[2]; human, plasma, oral, 20 mg, Cmax, repeat dose 20 mg once daily (n = 1), day 8
  Cmax: 90.3 ng/mL
[2]; human, plasma, oral, 20 mg, Tmax, repeat dose 20 mg once daily (n = 1), day 8
  Tmax: 3 h
[2]; human, plasma, oral, median Tmax, repeat dose, generally
  Tmax: 2 to 4 h
[2]; [6]
  CV% in exposure, AUC(0–24): 52%
  CV% in exposure, Cmax: 50%
[3]; 75 mg qd 7-on/7-off cohort
  DLTs: No DLTs
[3]; 75 mg t.i.w. cohort
  DLTs: No DLTs
[3]; 100 mg qd 7-on/7-off cohort
  DLTs: Two DLTs, grade 3 hyperglycemia and grade 3 rash
[3]; 100 mg qd cohort (exceeded the MTD)
  DLTs: two DLTs, including grade 1 stomatitis that did not resolve, leading to a treatment delay of >14 days, as well as grade 4 hypoglycemia
[3]; 100 mg t.i.w. cohort
  DLTs: No DLTs
[3]; 150 mg qd cohort (exceeded the MTD)
  DLTs: two DLTs of grade 3 hyperglycemia
[3]; 7-on/7-off schedule
  maximum tolerated dose (MTD): 75 mg
[3]; all cohorts
  hyperglycemia, patients: 22%
  rash, patients: 22%
[3]; all cohorts, cycle 1
  patients with DLTs: 7 patients
[3]; [7]
  Abdominal pain, Grade 1: 13 (17) n (%)
  Abdominal pain, Grade 2: 4 (5) n (%)
  Abdominal pain, Grade 3: 3 (4) n (%)
  Abdominal pain, Grade 4: 0 n (%)
  Abdominal pain, Total: 20 (26) n (%)
  Back pain, Grade 1: 11 (14) n (%)
  Back pain, Grade 2: 3 (4) n (%)
  Back pain, Grade 3: 1 (1) n (%)
  Back pain, Grade 4: 0 n (%)
  Back pain, Total: 15 (19) n (%)
  Constipation, Grade 1: 14 (18) n (%)
  Constipation, Grade 2: 3 (4) n (%)
  Constipation, Grade 3: 0 n (%)
  Constipation, Grade 4: 0 n (%)
  Constipation, Total: 17 (22) n (%)
  Cough, Grade 1: 9 (12) n (%)
  Cough, Grade 2: 0 n (%)
  Cough, Grade 3: 0 n (%)
  Cough, Grade 4: 0 n (%)
  Cough, Total: 9 (12) n (%)
  Decreased appetite, Grade 1: 23 (30) n (%)
  Decreased appetite, Grade 2: 6 (8) n (%)
  Decreased appetite, Grade 3: 0 n (%)
  Decreased appetite, Grade 4: 1 (1) n (%)
  Decreased appetite, Total: 30 (39) n (%)
  Diarrhea, Grade 1: 33 (43) n (%)
  Diarrhea, Grade 2: 13 (17) n (%)
  Diarrhea, Grade 3: 3 (4) n (%)
  Diarrhea, Grade 4: 0 n (%)
  Diarrhea, Total: 49 (64) n (%)
  Dizziness, Grade 1: 12 (16) n (%)
  Dizziness, Grade 2: 0 n (%)
  Dizziness, Grade 3: 0 n (%)
  Dizziness, Grade 4: 0 n (%)
  Dizziness, Total: 12 (16) n (%)
  Dysgeusia, Grade 1: 7 (9) n (%)
  Dysgeusia, Grade 2: 1 (1) n (%)
  Dysgeusia, Grade 3: 0 n (%)
  Dysgeusia, Grade 4: 0 n (%)
  Dysgeusia, Total: 8 (10) n (%)
  Dyspnea, Grade 1: 10 (13) n (%)
  Dyspnea, Grade 2: 3 (4) n (%)
  Dyspnea, Grade 3: 2 (3) n (%)
  Dyspnea, Grade 4: 0 n (%)
  Dyspnea, Total: 15 (19) n (%)
  Fatigue, Grade 1: 21 (27) n (%)
  Fatigue, Grade 2: 16 (21) n (%)
  Fatigue, Grade 3: 0 n (%)
  Fatigue, Grade 4: 1 (1) n (%)
  Fatigue, Total: 38 (49) n (%)
  Headache, Grade 1: 7 (9) n (%)
  Headache, Grade 2: 0 n (%)
  Headache, Grade 3: 1 (1) n (%)
  Headache, Grade 4: 1 (1) n (%)
  Headache, Total: 9 (12) n (%)
  Hyperglycemia, Grade 1: 2 (3) n (%)
  Hyperglycemia, Grade 2: 9 (12) n (%)
  Hyperglycemia, Grade 3: 5 (6) n (%)
  Hyperglycemia, Grade 4: 1 (1) n (%)
  Hyperglycemia, Total: 17 (22) n (%)
  Mucosal inflammation, Grade 1: 7 (9) n (%)
  Mucosal inflammation, Grade 2: 1 (1) n (%)
  Mucosal inflammation, Grade 3: 0 n (%)
  Mucosal inflammation, Grade 4: 0 n (%)
  Mucosal inflammation, Total: 8 (10) n (%)
  Nausea, Grade 1: 42 (55) n (%)
  Nausea, Grade 2: 4 (5) n (%)
  Nausea, Grade 3: 1 (1) n (%)
  Nausea, Grade 4: 0 n (%)
  Nausea, Total: 47 (61) n (%)
  Peripheral edema, Grade 1: 9 (12) n (%)
  Peripheral edema, Grade 2: 0 n (%)
  Peripheral edema, Grade 3: 0 n (%)
  Peripheral edema, Grade 4: 0 n (%)
  Peripheral edema, Total: 9 (12) n (%)
  Pyrexia, Grade 1: 10 (13) n (%)
  Pyrexia, Grade 2: 2 (3) n (%)
  Pyrexia, Grade 3: 0 n (%)
  Pyrexia, Grade 4: 0 n (%)
  Pyrexia, Total: 12 (16) n (%)
  Rash, Grade 1: 8 (10) n (%)
  Rash, Grade 2: 8 (10) n (%)
  Rash, Grade 3: 1 (1) n (%)
  Rash, Grade 4: 0 n (%)
  Rash, Total: 17 (22) n (%)
  Urinary tract infection, Grade 1: 6 (8) n (%)
  Urinary tract infection, Grade 2: 6 (8) n (%)
  Urinary tract infection, Grade 3: 0 n (%)
  Urinary tract infection, Grade 4: 0 n (%)
  Urinary tract infection, Total: 12 (16) n (%)
  Vomiting, Grade 1: 29 (38) n (%)
  Vomiting, Grade 2: 3 (4) n (%)
  Vomiting, Grade 3: 1 (1) n (%)
  Vomiting, Grade 4: 0 n (%)
  Vomiting, Total: 33 (43) n (%)
  Weight decreased, Grade 1: 12 (16) n (%)
  Weight decreased, Grade 2: 5 (6) n (%)
  Weight decreased, Grade 3: 0 n (%)
  Weight decreased, Grade 4: 0 n (%)
  Weight decreased, Total: 17 (22) n (%)
[3]; at the RP2D
  dose reductions for diarrhea: 2 patients
  dose reductions for rash: 3 patients
[3]; at the RP2D (75 mg qd), % of patients
  grade 3 hyperglycemia: 4%
[3]; of 77 enrolled (17%), at study completion
  patients withdrawn as a result of an AE: 13 patients
[3]; once-daily dosing, oral
  recommended phase II dose (RP2D): 75 mg
[3]; qd dosing
  maximum tolerated dose (MTD): 75 mg
AKT3
  pKi: 8.82
AKT1
  pKi: 10.18
[4]; 5 patients with matched insulin samples, cycle 1 day 15
  insulin levels following a standardized meal, day 15 compared with screening: Three of the five patients had two-fold greater insulin levels
[4]; screening vs steady state, linear regression
  association of decreased 1,5-AG with GSK2141795 concentrations: this association was not consistent across the study or across tumor types
[5]; [8]
  mean variability (CV%) in exposure, AUC(0–24): 37%
  mean variability (CV%) in exposure, Cmax: 62%
[5]; Tmax, majority
  Tmax: 2 to 4 h
[5]; median time to maximal concentration (Tmax)
  Tmax: 3 to 8 h
